We go through 7 compounds from ChEMBL document CHEMBL1137515, “Alpha-diaminobutyric acid-linked hairpin polyamides” (Bioorg Med Chem, 2007).

The nature of assay [1]: Binding affinity to pMFST TAGTGGT match site. In short, it runs like this:
(§1)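 DNase I footprinting titrations on the 5′ end-labeled PCR product of the relevant plasmid (pMFST or pMFST2). DNA was equilibrated with polyamide or water (control) for 12–16 h at room temperature before DNase I cleavage. Binding isotherms gave equilibrium association constants (M−1), reported as the mean of three titrations.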

Assay [2] is described as follows: Binding affinity to pMFST TAGTCGT mismatch site B. The essentials:
as §1

Assay [3] is described as follows: Binding affinity to pMFST2 TAGGTGT match site. The essentials: as §1
Assay [4] can be described thus: Binding affinity to pMFST2 TAGGTCT mismatch site A. In short, it runs like this:
as §1

A short description of assay [5]: Binding affinity to pMFST2 TAGCTGT mismatch site B. In short, it runs like this: as §1
Assay [6] can be described thus: Binding affinity to pMFST5 forward hairpin binding M site. In short, it runs like this:
(§2)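 Quantitative DNase I footprinting on the 301 bp 5′ end-labeled PCR product of plasmid pMFST5, using 1 pM to 100 nM polyamide across 11 lanes. DNA was incubated with polyamide or water for 12–16 h at room temperature before DNase I digestion. Equilibrium association constants (M−1) from binding isotherms are the mean of three experiments.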

A short description of assay [7]: Binding affinity to pMFST5 slipped extended S site. The essentials: as §2
A short description of assay [8]: Binding affinity to pMFST5 overlapped extended O site. In short, it runs like this: as §2
Assay [9] is described as follows: Binding affinity to pMFST ATGGTCA match site. In short, it runs like this: as §1
A short description of assay [10]: Binding affinity to pMFST AACGACT mismatch site A. The essentials:
as §1

The nature of assay [11]: Binding affinity to pMFST ATATGGT mismatch site A. The essentials: as §1
Assay [12] is described as follows: Binding affinity to pMFST TAGCACA mismatch site B. The essentials:
as §1

With `CN(C)CCCNC(=O)CCNC(=O)c1cc(NC(=O)c2cc(NC(=O)c3cc(NC(=O)c4cc(NC(=O)[C@@H](CCN)NC(=O)c5nc(NC(=O)c6nc(NC(=O)CCNC(=O)c7nccn7C)cn6C)cn5C)cn4C)cn3C)cn2C)cn1C`, the Ka in [1] is 8 10^8/M; in assay [2], 6.2 10^7/M.
For the compound `CN(C)CCCNC(=O)CCNC(=O)c1cc(NC(=O)c2cc(NC(=O)c3cc(NC(=O)c4cc(NC(=O)[C@@H](CCN)NC(=O)c5nc(NC(=O)c6cc(NC(=O)c7nc(NC(=O)c8nccn8C)cn7C)cn6C)cn5C)cn4C)cn3C)cn2C)cn1C`, the values for the Ka in assay [3] and in assay [4] were 3 10^8/M and 8.5 10^7/M, respectively.
For `CN(C)CCCNC(=O)CCNC(=O)c1cc(NC(=O)c2cc(NC(=O)c3cc(NC(=O)c4cc(NC(=O)[C@H](N)CCNC(=O)c5nc(NC(=O)c6cc(NC(=O)c7nc(NC(=O)c8nccn8C)cn7C)cn6C)cn5C)cn4C)cn3C)cn2C)cn1C`, the Ka in assay [5] is 1.1 10^9/M; in assay [3], 4.4 10^10/M; in [4], 1.1 10^10/M.
For `CN(C)CCCNC(=O)CCNC(=O)c1cc(NC(=O)c2cc(NC(=O)c3cc(NC(=O)c4nc(NC(=O)CNC(=O)c5cc(NC(=O)c6cc(NC(=O)c7nc(NC(=O)c8nccn8C)cn7C)cn6C)cn5C)cn4C)cn3C)cn2C)cn1C`, the Ka in assay [6] is 7 10^8/M; in assay [7], 1.3 10^9/M; in [8] it was 5.9 10^8/M.
For the compound `CN(C)CCCNC(=O)CCNC(=O)c1cc(NC(=O)c2cc(NC(=O)c3cc(NC(=O)c4nc(NC(=O)[C@@H](CCN)NC(=O)c5cc(NC(=O)c6cc(NC(=O)c7nc(NC(=O)c8nccn8C)cn7C)cn6C)cn5C)cn4C)cn3C)cn2C)cn1C`, the Ka in [9] was 4.4 10^9/M; in assay [10] it was 1.5 10^8/M; in [6], 9.8 10^9/M; in [8] it was 4.7 10^9/M.
Take `CN(C)CCCNC(=O)CCNC(=O)c1cc(NC(=O)c2cc(NC(=O)c3cc(NC(=O)c4cc(NC(=O)[C@H](N)CCNC(=O)c5nc(NC(=O)c6nc(NC(=O)CCNC(=O)c7nccn7C)cn6C)cn5C)cn4C)cn3C)cn2C)cn1C`: the figures for the Ka in assay [1], in assay [11] and in assay [2] were 4.3 10^10/M, 9.9 10^8/M and 6.2 10^9/M, respectively.
As to `CN(C)CCCNC(=O)CCNC(=O)c1cc(NC(=O)c2cc(NC(=O)c3cc(NC(=O)c4nc(NC(=O)[C@H](N)CCNC(=O)c5cc(NC(=O)c6cc(NC(=O)c7nc(NC(=O)c8nccn8C)cn7C)cn6C)cn5C)cn4C)cn3C)cn2C)cn1C`, the Ka in assay [9] is 4.9 10^10/M; in assay [12] it was 3.9 10^8/M; in assay [10] (in the assay text read “mismatch site C” for “mismatch site A”) it was 1.8 10^10/M.
